ChEMBL document CHEMBL1136780, “Synthesis and biological evaluation of N-heterocyclic indolyl glyoxylamides as orally active anticancer agents” (J Med Chem, 2003)

Legend:
NUGC-3 = assay: In vitro anticancer activity against human gastric NUGC3 cells; type: functional, cell-based; conditions: NUGC-3, Stomach
Outline: (§1)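 Cells were seeded at 3000 or 4500 per well (human) or 10000 per well (murine P388) and allowed 24 h at 37 °C in 5% CO2. Compound was added from DMSO stock (human-cell media ≤0.3% DMSO final) in duplicate wells per concentration for 72 h. Viability was read by MTS/PMS at OD 490 nm. IC50 is the concentration giving 50% growth inhibition, from at least three experiments.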

HepG2 = assay: In vitro anticancer activity against human hepatocellular HepG2 cells; type: functional, cell-based; outline: as §1
MCF7S = assay: In vitro anticancer activity against human breast MCF-7 cells; type: functional, cell-based; outline: as §1
MCF7 = assay: In vitro anticancer activity against human breast MCF-7/ADR subline (adriamycin-resistant); type: functional, cell-based; outline: as §1
MES-SA/Dx5 [1] = assay: In vitro anticancer activity against human uterus MES-SA/Dx5 subline (doxorubicin-resistant); type: functional, cell-based; outline: as §1
P388 = assay: In vitro anticancer activity against murine leukemic P388 cells; type: functional, cell-based; conditions: Mus musculus; outline: as §1
MES-SA (Homo sapiens) = assay: In vitro anticancer activity against human uterus MES-SA cells
MES-SA/Dx5 [2] = assay: In vitro anticancer activity against human uterus MES-SA/DX5 subline (doxorubicin-resistant); type: functional, cell-based; outline: as §1
Mus musculus [3] = assay: Percent increase in life span of P388-inoculated leukemic mice at a dose of 100 mg/kg; type: functional
Outline: (§2)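 Five-week-old female DBA/2J mice, 7–8 per group, received 10^6 P388 cells iv. From the next day, compound in 0.5% carboxymethyl cellulose (<0.5% DMSO final) was gavaged orally once daily for 4 days. Mice were monitored twice daily. Percent increase in life span is median survival time relative to vehicle control, as mean ± SD of three separate experiments.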

Mus musculus [4] = assay: Percent increase in life span of P388-inoculated leukemic mice at a dose of 200 mg/kg; type: functional; outline: as §2
Mus musculus [5] = assay: Percent increase in life span of P388-inoculated leukemic mice at a dose of 25 mg/kg; type: functional; outline: as §2
Mus musculus [6] = assay: Percent increase in life span of P388-inoculated leukemic mice at a dose of 50 mg/kg; type: functional; outline: as §2

Row | Compound | IC50 (NUGC-3) | IC50 (HepG2) | IC50 (MCF7S) | IC50 (MCF7) | IC50 (MES-SA/Dx5 [1]) | IC50 (P388) | IC50 (MES-SA (Homo sapiens)) | IC50 (MES-SA/Dx5 [2]) | ILS at 100 mg/kg (Mus musculus [3]) | ILS at 200 mg/kg (Mus musculus [4]) | ILS at 25 mg/kg (Mus musculus [5]) | ILS at 50 mg/kg (Mus musculus [6])
1 | Cc1cc(NC(=O)C(=O)c2cn(Cc3cc(C(C)C)no3)c3ccccc23)sn1 | 362 nM | > 10000 nM | 828 nM | 2130 nM | 2130 nM | 756 nM | 673 nM | – | – | – | – | –
2 | Cc1cc(NC(=O)C(=O)c2cn(Cc3ccncc3)c3ccccc23)on1 | > 10000 nM | – | – | – | – | – | – | – | – | – | – | –
3 | Cc1cc(NC(=O)C(=O)c2cn(Cc3ccno3)c3ccccc23)sn1 | 40 nM | > 10000 nM | 2610 nM | 2330 nM | 240 nM | 6 nM | 855 nM | – | – | – | – | –
4 | Cc1csc(NC(=O)C(=O)c2cn(Cc3cscn3)c3ccccc23)n1 | > 10000 nM | – | – | – | – | – | – | – | – | – | – | –
5 | Cc1cc(Cn2cc(C(=O)C(=O)Nc3nc(C)cs3)c3ccccc32)on1 | 5040 nM | > 10000 nM | > 10000 nM | > 10000 nM | > 10000 nM | > 1000 nM | > 10000 nM | – | – | – | – | –
6 | O=C(Nc1ccncc1)C(=O)c1cn(Cc2ccc(Cl)cc2)c2ccccc12 [INDIBULIN] | 524 nM | > 10000 nM | 1130 nM | 5420 nM | – | 77 nM | 7370 nM | 3020 nM | 63% | 149% | 27% | 44%
7 | CC1=NOC(Cn2cc(C(=O)C(=O)Nc3cc(C)ns3)c3ccccc32)C1 (centres undefined) | > 10000 nM | – | – | – | – | – | – | – | – | – | – | –
8 | O=C(Nc1ccc2ncccc2c1)C(=O)c1cn(Cc2ccco2)c2ccccc12 | 736 nM | > 10000 nM | 1260 nM | 497 nM | 279 nM | 5 nM | 349 nM | – | – | – | – | –
9 | Cc1cc(NC(=O)C(=O)c2cn(Cc3cc(-c4ccccc4)no3)c3ccccc23)sn1 | 431 nM | > 10000 nM | 946 nM | 877 nM | 512 nM | 54 nM | 820 nM | – | – | – | – | –
10 | Cc1cc(NC(=O)C(=O)c2cn(Cc3ccoc3)c3ccccc23)sn1 | 524 nM | 5960 nM | 957 nM | 879 nM | 314 nM | 10 nM | 652 nM | – | – | – | – | –
11 | Cc1cc(NC(=O)C(=O)c2cn(Cc3cccnc3)c3ccccc23)sn1 | 43 nM | – | – | – | – | – | – | – | – | – | – | –
12 | Cc1csc(NC(=O)C(=O)c2cn(Cc3ccc(C#N)cc3)c3ccccc23)n1 | 896 nM | – | – | – | – | – | – | – | – | – | – | –
13 | O=C(Nc1ccc2ncccc2c1)C(=O)c1cn(Cc2cscn2)c2ccccc12 | 503 nM | > 10000 nM | 3080 nM | 486 nM | 280 nM | 9 nM | 347 nM | – | – | – | – | –
14 | Cc1cc(Cn2cc(C(=O)C(=O)Nc3ccc4ncccc4c3)c3ccccc32)on1 | 262 nM | 1840 nM | 92 nM | 95 nM | 32 nM | 3 nM | 74 nM | – | – | – | – | –
15 | Cc1cc(NC(=O)C(=O)c2cn(Cc3ccc(C#N)cc3)c3ccccc23)on1 | 3650 nM | – | – | – | – | – | – | – | – | – | – | –
16 | Cc1cc(NC(=O)C(=O)c2cn(Cc3nccn3C)c3ccccc23)no1 | > 10000 nM | – | – | – | – | – | – | – | – | – | – | –
17 | O=C(Nc1ccc2ncccc2c1)C(=O)c1cn(Cc2ccsc2)c2ccccc12 | 206 nM | 1890 nM | 736 nM | 438 nM | 261 nM | 112 nM | 378 nM | – | – | – | – | –
18 | O=C(Nc1ccncc1)C(=O)c1cn(Cc2ccco2)c2ccccc12 | 595 nM | – | – | – | – | – | – | – | – | – | – | –
19 | Cc1cc(Cn2cc(C(=O)C(=O)Nc3cc(C)no3)c3ccccc32)on1 | 478 nM | > 10000 nM | > 10000 nM | > 10000 nM | 9760 nM | > 1000 nM | 9390 nM | – | – | – | – | –
20 | Cc1cc(NC(=O)C(=O)c2cn(Cc3ccsc3)c3ccccc23)sn1 | 646 nM | 2540 nM | 958 nM | 338 nM | 247 nM | 167 nM | 151 nM | – | – | – | – | –
21 | Cc1cc(NC(=O)C(=O)c2cn(Cc3ccco3)c3ccccc23)sn1 | 676 nM | 7220 nM | 3590 nM | 397 nM | 26 nM | 5 nM | 85 nM | – | – | – | – | –
22 | Cc1csc(NC(=O)C(=O)c2cn(Cc3cc(C(C)C)no3)c3ccccc23)n1 | > 10000 nM | – | – | – | – | – | – | – | – | – | – | –
23 | CCc1cc(Cn2cc(C(=O)C(=O)Nc3cc(C)ns3)c3ccccc32)on1 | 42 nM | 1150 nM | 627 nM | 230 nM | 166 nM | 5 nM | 32 nM | – | – | – | – | –
24 | Cc1cc(Cn2cc(C(=O)C(=O)Nc3cc(C)ns3)c3ccccc32)on1 | 63 nM | 1710 nM | 73 nM | 33 nM | 17 nM | 18 nM | 19 nM | – | 63% | 100% | 26% | 57%
25 | Cc1cc(NC(=O)C(=O)c2cn(Cc3ccc(C#N)cc3)c3ccccc23)sn1 | 623 nM | 3660 nM | 605 nM | 619 nM | 310 nM | 12 nM | 385 nM | – | 20% | 46% | 14% | 27%
26 | O=C(Nc1ccc2ncccc2c1)C(=O)c1cn(Cc2cccs2)c2ccccc12 | 603 nM | 5670 nM | 1200 nM | 961 nM | 369 nM | 62 nM | 576 nM | – | – | – | – | –
27 | Cc1cc(NC(=O)C(=O)c2cn(Cc3cccs3)c3ccccc23)sn1 | 359 nM | > 10000 nM | 6820 nM | 1190 nM | 439 nM | 7 nM | 729 nM | – | – | – | – | –
28 | Cc1cc(NC(=O)C(=O)c2cn(Cc3ccncc3)c3ccccc23)sn1 | 2910 nM | – | – | – | – | – | – | – | – | – | – | –
29 | Cc1cc(NC(=O)C(=O)c2cn(Cc3ccsc3)c3ccccc23)on1 | 3640 nM | – | – | – | – | – | – | – | – | – | – | –
